An excerpt weighted towards active compounds, which were near 3.4% of everything screened.
zfTRPN1 agonist = zebrafish TRPN1 channel agonists, primary screen, cell-based, HEK293, calcium fluorescence. transient receptor potential cation channel N1 (TRPN1/NompC), Danio rerio. HEK293 zebrafish TRPN1-YFP, Fluo-8 calcium fluorescence; 100% = response to 87 µM carbachol. activation, % at 3 µM. hit rate 0.18% among 220,000;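 active = activation above its plate's cutoff, the mean activation of test wells on that plate plus 3 SD, cut at about 19% in these data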;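 also: 0% = DMSO alone and 100% = 87 µM carbachol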
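Control set: carbachol 87 µM as high control, DMSO as low control; system: HEK293 stable line with zebrafish TRPN1-YFP; read-out: % activation versus carbachol response; detection: intracellular calcium fluorescence with Fluo-8; doses: single test compound dose, 3 µM nominal, 0.3% DMSO; schedule: dye 1 h 37 °C plus 30 min RT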
GPR7 antag = GPR7 receptor antagonists, primary screen, cell-based, fluorescence, single concentration; Neuropeptides B/W receptor type 1 (Homo sapiens), P48145; GPR7-expressing cells, fluorescence antagonist assay; inhibition, % at 4.4 µM; hit rate 1.1% among 290,000; in the data active = inhibition above about 16%, passing the limit was not always enough;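 also: cells stimulated with the agonist NPW; 0% = agonist with vehicle and 100% = vehicle without agonist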
LANA-H2A inh = blockers of LANA interaction with H2A/H2B – biochemical, FP readout, HTS, primary screen. Protein LANA1 (Human herpesvirus 8 type P (isolate GK18)), Q9QR71. hit rate 0.6% among 320,000. cell-free LANA-H2A/H2B peptide, fluorescence polarization. inhibition, % (test concentration not listed); in the data active = inhibition mostly above about 10%, no sharp cut-off; inactive = mostly below about 6.7%
TAAR1 antag = human TAAR1 antagonists, primary screen, Fluo-8 calcium fluorescence, CHO RD-HGA16 cells. Trace amine-associated receptor 1 (Homo sapiens), Q96RJ0. antagonist. inhibition, % at 3 µM. hit rate 1.5% among 360,000. AID 624466, 2012;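 active = inhibition above a per-plate cutoff, the mean inhibition of test compounds on that plate plus 3 SD, cut at about 49% in these data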;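 also: 0% = DMSO plus EC80 beta-PEA response and 100% = DMSO alone without agonist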
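Assay system: CHO-derived RD-HGA16 cells stably expressing human TAAR1 plus Gα16. Timing: 140 s kinetic read after compound, 140 s after agonist. Technique: kinetic Fluo-8 calcium fluorescence measurement. Measure: % inhibition of agonist calcium response.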
TAAR1 ag = human TAAR1 agonists, primary screen, Fluo-8 calcium fluorescence, CHO RD-HGA16 cells; vehicle wells 0%, saturating PEA agonist 100%; Trace amine-associated receptor 1 (Homo sapiens), Q96RJ0; hit rate 0.99% among 360,000; activation, % at 3 µM;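 active = activation above the mean activation of all test compounds in the run plus 3 SD, cut at about 38% in these data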
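Signal – calcium-sensitive Fluo-8 signal, excitation 470-495, emission 515-575 nm · System – RD-HGA16 (CHO) cells co-expressing Gα16 and hTAAR1 · Incubation – 17-24 h seeding, 75 min 37 °C dye, 30 min RT · Compound dosing – 3 µM single concentration · Repeats – no replicates (n 1)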
TRPML3 ag = human TRPML3 channel agonists, primary screen, cell-based, HEK293 TRPML3-YFP, Fluo-8 calcium fluorescence, 3 µM | 100% = the carbachol control signal | activation, % at 3 µM | hit rate 0.29% among 220,000 | Mucolipin-3 (Homo sapiens), Q8TDD5;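 active = activation above its plate's cutoff, the mean activation of the plate's test wells plus 3 SD, cut at about 12% in these data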;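 also: 0% = DMSO only wells and 100% = carbachol wells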
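Test system: TRPML3-YFP stable HEK293 cells. Doses: single point at 3 µM. Incubation: dye loading 1 h 37 °C then 30 min ambient, 125 s read. Signal: Fluo-8 calcium dye fluorescence, ex 470-495, em 515-575 nm. Measure: percent activation from peak-to-basal fluorescence ratio, scaled between DMSO and carbachol.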
GPR7 antag cf = GPR7 receptor antagonists, confirmation, cell-based, fluorescence, single concentration. shares compounds with GPR7 antag. GPR7-expressing cells, calcium fluorescence antagonist mode. inhibition, % at 4.4 µM. hit rate 52% among 2,400. AID 1952, 2009; in the data active = inhibition above about 24%;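 also: stimulated with the GPR7 agonist NPW; 0% = agonist plus vehicle and 100% = vehicle alone without agonist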
MCHR1 antag = MCHR1 antagonists in cells, counter-screen for GPR7 antagonist project, cell-based, fluorescence, human; inhibition, % at 4.4 µM; AID 2148, 2009; shares compounds with GPR7 antag; hit rate 62% among 2,400; MCHR1-expressing cells, fluorescence antagonist assay; in the data active = inhibition above about 22%;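 also: 0% = vehicle with agonist and 100% = vehicle without agonist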
* hit, by the source's call; ! = a repeat was not active.

How did COc1ccc(Oc2c(Cl)cnn(-c3ccc(C)cc3)c2=O)cc1 do in these assays?
zfTRPN1 agonist: -1; GPR7 antag: 32*; LANA-H2A inh: 2; TAAR1 antag: 7; TAAR1 ag: 12; TRPML3 ag: -2; GPR7 antag cf: 63*; MCHR1 antag: 1

Results for Cc1noc(C)c1COc1cccc(C(=O)Nc2ccc3c(c2)OCO3)c1 ?
zfTRPN1 agonist: 0; GPR7 antag: 11; LANA-H2A inh: 3; TAAR1 antag: 13; TAAR1 ag: 4; TRPML3 ag: 0

How did CCN(Cc1ccccc1)Cc1nc(CCc2ccccc2)no1 do in these assays?
zfTRPN1 agonist: 0; GPR7 antag: -18; LANA-H2A inh: -4; TAAR1 antag: 17; TAAR1 ag: 5; TRPML3 ag: 0

Results for CC1CN(C(=O)COc2coc(CN3CCc4ccccc4C3)cc2=O)CC(C)O1 (stereo not given) ?
LANA-H2A inh: 4; TAAR1 antag: -29; TAAR1 ag: 14

Results for O=C(COC(=O)c1cc([N+](=O)[O-])ccc1N1CCOCC1)Nc1cccc(F)c1 ?
GPR7 antag: 35*; LANA-H2A inh: 3; TAAR1 antag: 0; TAAR1 ag: 7; GPR7 antag cf: 7; MCHR1 antag: 24*

What do the screens show for `CCC(C)c1ccc(OCC(=O)Nc2ccc3c(c2)C(=O)NC3=O)cc1` (stereo not given)?
GPR7 antag: 30*; LANA-H2A inh: -4; TAAR1 antag: 25; TAAR1 ag: 4; GPR7 antag cf: 40*; MCHR1 antag: 67*

How did CC(=O)Nc1cccc(Oc2nc(NCCN(C)C)nc3ccsc23)c1 do in these assays?
TAAR1 antag: -4; TAAR1 ag: 3

Results for CC(C)Nc1nc(NCCN2CCNC2=O)c2sccc2n1 ?
TAAR1 antag: 5; TAAR1 ag: 1

What do the screens show for `O=C(NCCc1ccccc1)C1CCCN(S(=O)(=O)c2cccc3nonc23)C1` (stereo not given)?
zfTRPN1 agonist: -2; GPR7 antag: 15; LANA-H2A inh: 4; TAAR1 antag: 3; TAAR1 ag: 9; TRPML3 ag: 1

What do the screens show for `COc1ccc2c(c1)C(=O)N(c1ccccc1)C(=O)C2`?
zfTRPN1 agonist: 1; GPR7 antag: 28*; LANA-H2A inh: 1; TAAR1 antag: -7; TAAR1 ag: 5; TRPML3 ag: 0; GPR7 antag cf: 8; MCHR1 antag: 1

Results for O=C(Cn1cnc2cc([N+](=O)[O-])ccc2c1=O)Nc1cccc2ccccc12 ?
zfTRPN1 agonist: -1; GPR7 antag: 25*; LANA-H2A inh: -3; TAAR1 antag: -10; TAAR1 ag: 1; TRPML3 ag: 0; GPR7 antag cf: 17; MCHR1 antag: 1

How did COC(=O)c1ccc(C2/C(=C(/O)c3ccc(OC)cc3)C(=O)C(=O)N2Cc2ccco2)cc1 (stereo not given) do in these assays?
zfTRPN1 agonist: 1; GPR7 antag: -12; LANA-H2A inh: 4; TAAR1 antag: 2; TAAR1 ag: 6; TRPML3 ag: 0

What do the screens show for `CCOc1cc(CNCCO)cc(Br)c1OCc1ccc(Cl)cc1`?
zfTRPN1 agonist: 2; GPR7 antag: 54*; LANA-H2A inh: 2; TAAR1 antag: 27; TAAR1 ag: 40*; TRPML3 ag: 1; GPR7 antag cf: 70*; MCHR1 antag: 78*

How did COc1cccc(C2c3[nH]c4ccccc4c3CCN2C(=O)c2ccccc2F)c1OC (stereo not given) do in these assays?
GPR7 antag: 37*; LANA-H2A inh: 1; TAAR1 antag: 0; TAAR1 ag: 4; GPR7 antag cf: 27*; MCHR1 antag: 35*

Results for Cc1ccccc1OCCn1cnc2cc([N+](=O)[O-])ccc2c1=O ?
zfTRPN1 agonist: 0; GPR7 antag: 26*; LANA-H2A inh: -2; TAAR1 antag: 49*; TAAR1 ag: 11; TRPML3 ag: 0; GPR7 antag cf: 27*; MCHR1 antag: 55*

Results for CN(C(=O)C1CCCN(c2ncnc3c2nc2n3CCCCC2)C1)c1cccc(Cl)c1 (stereo not given) ?
GPR7 antag: -4; LANA-H2A inh: -3; TAAR1 antag: 0; TAAR1 ag: 3

Results for COC(=O)COc1ccc(-c2ccc(F)cc2)cc1C=O ?
zfTRPN1 agonist: -3; GPR7 antag: 33*; LANA-H2A inh: -2; TAAR1 antag: 0; TAAR1 ag: 3; TRPML3 ag: 0; GPR7 antag cf: 31*; MCHR1 antag: 35*

What do the screens show for `COC(=O)C1=C(C)N(C)C(=NCc2ccccc2)NC1c1ccc(F)cc1` (stereo not given)?
TAAR1 antag: 7; TAAR1 ag: 3

How did O=C(COC(=O)/C=C/c1ccc(Cl)cc1)NCCc1ccccc1 do in these assays?
zfTRPN1 agonist: -1; GPR7 antag: 21*; LANA-H2A inh: -2; TAAR1 antag: -8; TAAR1 ag: 7; TRPML3 ag: 1; GPR7 antag cf: -1; MCHR1 antag: -1

How did CCCCCCCCCCCCCCCCn1cc[n+](C)c1 do in these assays?
zfTRPN1 agonist: 1; GPR7 antag: 31*!; LANA-H2A inh: 3; TAAR1 antag: 41; TAAR1 ag: 27; TRPML3 ag: 0; GPR7 antag cf: 94*; MCHR1 antag: 99*

What do the screens show for `CC1=C(C(=O)OCc2ccccc2)C(c2ccccc2[N+](=O)[O-])NC(=O)N1C` (stereo not given)?
GPR7 antag: 9; LANA-H2A inh: -4; TAAR1 antag: -15; TAAR1 ag: 7

What do the screens show for `Cc1ccc(S(=O)(=O)N(c2cccc(C(F)(F)F)c2)C2C=CS(=O)(=O)C2)cc1` (stereo not given)?
zfTRPN1 agonist: -1; GPR7 antag: 23*; LANA-H2A inh: -3; TAAR1 antag: 4; TAAR1 ag: 8; TRPML3 ag: 1; GPR7 antag cf: 12; MCHR1 antag: -5
